The values below come from ChEMBL document CHEMBL1649385, “Synthesis and in vitro anti-tumor activity of new oxadiazole thioglycosides” (Eur J Med Chem, 2011).

One data set relates to HepG2. The data set can be described thus: Cytotoxicity against human HepG2 cells after 48 hrs by SRB assay. It is filed as functional, cell-based. The settings on record: HepG2, 48 h. The essentials: (§1)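 SRB assay: cells seeded at 10⁴ cells/well and left 24 h to attach, then exposed to four concentrations of compound for 48 h at 37 °C, 5% CO₂. Cells fixed, washed and stained with sulforhodamine B; excess dye removed with acetic acid, bound dye taken up in Tris-EDTA and read on an ELISA reader. IC50 from surviving fraction versus concentration curves, relative to saline control.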
(In general: In SRB staining, fixed cells bind dye roughly in proportion to their protein.)

A further data set deals with MCF7. Nature of the data set: Cytotoxicity against human MCF7 cells after 48 hrs by SRB assay. It counts as functional, cell-based. To be noted: MCF7, 48 h. The essentials: as §1
A short description of data set [1]: Acute toxicity in po dosed albino Wistar rat assessed as mortality after 24 hrs. It is filed as organism-based. To be noted: in vivo. The gist of the method:
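Male Wistar albino rats (110–115 g) were acclimated for 7 days with pellet diet and water ad libitum. Compound in DMSO was given as a single oral gavage of 500 mg/kg body weight at a fixed 0.5 mL/rat, with eight rats per group. Controls received 0.5 mL DMSO. Mortality was recorded after 24 h.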

The nature of data set [2]: Acute toxicity in albino Wistar rat assessed as mortality at 50 mg/kg, po after 24 hrs. It is filed as organism-based. Further details: dose 50 mg/kg, route oral. The settings on record: in vivo, read-out: Activity.

≈ marks a conversion by molar mass, not a printed value.

With `O=c1[nH]cc(F)c(=O)[nH]1` [FLUOROURACIL], in the data set with HepG2, the IC50 (in general, the concentration at which inhibition is half-maximal) stood at 25 µg/mL (≈ 192 µM).
In turn, `CC/C(=C(\c1ccccc1)c1ccc(OCCN(C)C)cc1)c1ccccc1` [TAMOXIFEN] showed an IC50 with MCF7 of 8.31 µg/mL (≈ 22.4 µM).
Consider `CC(C)Cc1nn(-c2ccccc2)cc1-c1nnc(S)o1`, for which the IC50 with HepG2 turned out to be 43.6 µg/mL (≈ 145 µM); in the data set on MCF7 it was 17.9 µg/mL (≈ 59.6 µM). Also, the LD50 (commonly the dose expected to kill half of the subjects tested) at 24 h in data set [1] is more than 500 mg/kg.
For the molecule `CC(=O)OC[C@H]1O[C@@H](Sc2nnc(-c3cn(-c4ccccc4)nc3CC(C)C)o2)[C@H](OC(C)=O)[C@@H](OC(C)=O)[C@@H]1OC(C)=O`, in data set [2], the mortality at 24 h is 25%. Besides, the IC50 in the data set on HepG2 amounted to 13.9 µg/mL (≈ 22 µM); in the data set with MCF7 it was 7.1 µg/mL (≈ 11.3 µM). In addition, in data set [1], the median lethal dose (LD50) at 24 h is more than 500 mg/kg.
On the same counts, the results for `CSCSc1nnc(-c2cn(-c3ccccc3)nc2CC(C)C)o1` are 25%, 4.62 µg/mL (≈ 12.8 µM), 2.67 µg/mL (≈ 7.41 µM) and more than 500 mg/kg.
In the case of `CC(=O)OC[C@@H]1O[C@H](Sc2nnc(C)c(=O)n2/N=C\c2cn(-c3ccccc3)nc2CC(C)C)[C@@H](OC(C)=O)[C@H](OC(C)=O)[C@H]1OC(C)=O`, the IC50 in the data set on HepG2 came out at 9.1 µg/mL (≈ 13 µM); in the data set on MCF7, 20.2 µg/mL (≈ 29 µM).
